Most compounds without a hit are left out; they make up all but 4.1% or so of the library.
Kir21 inh: inhibitors of mouse Kir2.1 inward-rectifier potassium channel. HEK293-Kir2.1, FluxOR thallium flux fluorescence; stronger effect = lower value. B-score at 10 µM. actives 0.85% (n = 310,000). AID 1672;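 active = fluorescence ratio B-score at or below minus 3 SD of library scores, with starting-brightness B-score within 2 SD, cut at about -4.2 in these data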;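 note: channel flux triggered by added potassium and thallium sulfate stimulus; B-score of peak minus minimum fluorescence over baseline after thallium stimulus; more negative B-score means stronger Kir2.1 block with less thallium influx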
MrgX1 agonist: agonists of human MrgX1 receptor; MrgX1-HEK293 cells, Fluo-4 calcium fluorescence, agonist mode; stronger effect = higher value; B-score at 10 µM; actives 0.44% (n = 310,000);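 active = calcium response B-score plate-corrected fluorescence ratio at least 3 library SD, with starting fluorescence B-score inside 5 SD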
Target sequence (Q96LB2 whole entry, looked up): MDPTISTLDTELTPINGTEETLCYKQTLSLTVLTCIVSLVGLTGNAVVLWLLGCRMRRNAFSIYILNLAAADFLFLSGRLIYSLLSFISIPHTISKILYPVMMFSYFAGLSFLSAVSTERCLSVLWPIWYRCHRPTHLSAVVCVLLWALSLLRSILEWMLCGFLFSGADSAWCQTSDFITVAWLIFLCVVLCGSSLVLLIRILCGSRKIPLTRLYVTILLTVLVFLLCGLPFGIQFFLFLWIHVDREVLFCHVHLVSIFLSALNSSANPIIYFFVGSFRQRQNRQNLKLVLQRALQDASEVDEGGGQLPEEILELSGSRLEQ
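System: HEK293 cells stably expressing human MrgX1 receptor; Dosing: test compound in the initial addition of three; Schedule: overnight plating, then 30 min 37 °C plus 30 min room-temperature dye loading; Detection: kinetic calcium dye fluorescence, Fluo-4 NW; Controls: per-plate positive and negative controls for Z′ factor.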
RGS4 block: inhibitors of human RGS4. AID 463165. P49798. actives 0.45% (n = 310,000). B-score at 10 µM. HEK293 M3R/RGS4 inducible, Fluo-4 calcium flux; stronger effect = higher value; triggered by carbachol at its EC20;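 active = B-score, a plate-corrected calcium signal, over three deviations above library mean, with baseline fluorescence within five deviations of library mean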;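 note: RGS4 expression induced by doxycycline in cells with stable M3 receptor; B-score is computed from the integrated fluorescence ratio over baseline after carbachol; higher B-score means a larger calcium signal and so more RGS4 inhibition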
Target sequence (P49798 whole entry, looked up): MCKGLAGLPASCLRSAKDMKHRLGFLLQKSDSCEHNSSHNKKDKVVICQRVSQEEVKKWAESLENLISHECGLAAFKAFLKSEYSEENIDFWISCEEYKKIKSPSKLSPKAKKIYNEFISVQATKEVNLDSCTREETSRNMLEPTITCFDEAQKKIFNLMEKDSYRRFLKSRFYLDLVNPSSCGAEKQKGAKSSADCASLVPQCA
RGS4 act: RGS4 potentiation or activation; AID 463111; HEK293 M3R/inducible RGS4, carbachol calcium flux Fluo4; stronger effect = lower value; actives 0.92% (n = 310,000); B-score at 10 µM;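 active = B-score of the integrated calcium signal more than 4 SD below the library mean, with starting fluorescence not abnormally high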;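 note: negative B-score means reduced calcium response which marks RGS4 activation or potentiation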
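Assay system: Inducible-RGS4 HEK293 cells carrying M3 receptor | Schedule: Compound preincubation 20 min at room temperature before agonist | Signal: Kinetic calcium fluorescence imaging with Fluo4-AM dye, 2 µM | Read-out basis: B score from integrated fluorescence ratio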
MrgX1 antag: blocks BAM8-22 activation of human MrgX1 receptor. Q96LB2. actives 1.3% (n = 310,000). B-score at 10 µM. MRGX1-HEK293 calcium flux, Fluo-4, BAM8-22 antagonism; stronger effect = lower value;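 active = calcium-response B-score plate-corrected more than 3 library SD below zero, starting fluorescence within 5 deviations, no agonist response on first addition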;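 note: peak minus trough fluorescence over baseline after final BAM8-22 challenge near maximal dose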
MrgX1 PAM: human MrgX1 positive allosteric modulation, primary screen; B-score at 10 µM; actives 0.63% (n = 310,000); MrgX1-HEK293, Fluo-4 calcium flux, FDSS; stronger effect = higher value; Q96LB2;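 active = plate-corrected calcium response at least 3 library SD above typical, normal starting fluorescence, not activating the receptor alone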;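 note: compound read alongside a low EC10 to EC30 dose of BAM8-22 agonist; peak minus trough fluorescence over baseline measured at the second addition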
RGS4 inh valid: validation of RGS4 inhibitors | actives 65% (n = 1,700) | shares compounds with RGS4 block | HEK293 M3R/RGS4, carbachol calcium Fluo-4 fluorescence; carbachol added at its EC20; 0 = buffer wells, 100 = carbachol control | calcium response, % at 10 µM;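 active = duplicate-averaged calcium response above the buffer-only control mean plus 5 SD of those controls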;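 note: integrated fluorescence ratio F max minus min over baseline F0; higher response in RGS4-induced cells means RGS4 inhibition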
RGS4 uninduced: non-induced cell nonspecific activity of RGS4 inhibitors. actives 20% (n = 1,900). shares compounds with RGS4 block. activity (percent), % at 10 µM. HEK293 M3R non-induced, carbachol calcium Fluo-4; submaximal (EC20) carbachol stimulus; buffer wells 0%, carbachol control wells 100%; call rule not given here;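 note: RGS4 induction absent so cells express M3R without RGS4; higher means more calcium signal and flags a non-specific hit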
M3R basal Ca ctr: second counter-screen for RGS4 inhibitors: non-induced cells without carbachol | HEK293 M3R/RGS4 non-induced, Fluo-4 calcium, no carbachol; normalised: buffer wells 0%, carbachol wells 100% | calcium response (agonist-mode artifact), % at 10 µM | shares compounds with RGS4 block | actives 22% (n = 1,900);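 active = duplicate-averaged calcium rise in uninduced cells above buffer wells' mean plus 5 SD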
The depositor's hits bear a star; i = inactive; x = no result given.

SMILES	Kir21 inh	MrgX1 agonist	RGS4 block	RGS4 act	MrgX1 antag	MrgX1 PAM	RGS4 inh valid	RGS4 uninduced	M3R basal Ca ctr
Cc1cc(/C=C2/NC(=O)NC2=O)c(C)n1-c1ccccn1	0.64	i	i	i	i	i	x	x	x
FC(F)(F)c1cccc(NC(=S)NNC(=S)Nc2cccc(C(F)(F)F)c2)c1	1.55	i	i	i	i	i	x	x	x
O=S(=O)(NC1CCCCC1N1CCN(c2ccc(F)cc2)CC1)c1ccccc1 (stereo unspecified)	3.94	i	i	i	i	i	x	x	x
CN1C/C(=C/c2ccsc2)C(=O)/C(=C/c2ccsc2)C1	1.79	i	6.81*	i	i	i	9.5%*	i	i
O=C(Cc1cccs1)N1CCC(c2nc3c(nnn3Cc3ccccc3)c(=O)[nH]2)CC1	-0.55	i	i	i	i	i	i	i	i
CCN(CC)CCC(c1ccc(N(C)C)cc1)c1c(OC)cc(OC)c2c(-c3ccccc3)cc(=O)oc12 (stereo unspecified)	x	i	x	x	i	i	x	x	x
O=C(CNc1ccc2ccccc2c1)N/N=C/c1cc2ccccc2nc1Cl	-1.66	i	i	i	i	i	x	i	i
O=C(N/N=C/c1ccc(-c2ccc([N+](=O)[O-])cc2)o1)[C@H]1C[C@@H]1c1ccccc1	1.45	i	i	i	i	i	i	i	39.0%*
O=C1NN(c2ccccc2)C(=O)/C1=C\c1cccc(OC(=O)c2cccs2)c1	0.12	27.1*	20*	i	i	i	70.0%*	i	i
CCOC(OCC)P(=O)(C(C)C)C(C)C	-0.97	i	i	i	i	i	x	x	x
Cc1cccc(OCCn2cc(/C=N/NC(=O)c3ccncc3)c3ccccc32)c1	0.3	i	i	i	i	i	x	x	x
COc1ccc2c(c1)CCc1sc(NC(=O)c3ccco3)nc1-2	0.37	i	6.6*	i	i	i	26.5%*	31.5%*	i
COc1ccc(C(=O)NC(Cc2c[nH]c3ccccc23)C(=O)O)cc1 (stereo unspecified)	-0.27	i	i	i	i	i	x	x	x
Cc1ccc(/C=C/C(=O)N2CCN(c3ncccn3)CC2)o1	0.41	i	13.9*	i	i	i	17.0%*	i	i
O=C(C1=C(O)C(=O)N(c2ncccn2)C1c1cccc(Cl)c1)c1ccco1 (stereo unspecified)	1.09	i	i	i	i	i	x	x	x
CC(C)Cc1nc(C#N)c(N2CCC(C(N)=O)CC2)o1	-0.05	i	i	i	i	i	x	x	x
COc1ccc(/C=C/C(=O)NNC(=O)c2cc(C)oc2C)cc1	-0.97	i	i	i	i	i	x	x	x
COc1cc(C(=O)O)cc(NC(=O)c2cccs2)c1OC	-0.81	i	i	i	i	i	x	x	x
N=C1/C(=C/c2cccn2Cc2ccc(Cl)cc2)C(=O)N=C2SC=CN12	1.13	i	8.38*	i	i	i	5.0%*	i	i
COc1ccc(C)c2sc(=NC(=O)c3cccc(N4C(=O)CCC4=O)c3)n(C)c12	0.27	i	i	i	i	i	x	x	x
Cc1ncsc1CCOC(=O)c1ccc(Cl)cc1	-1.26	i	i	i	i	i	x	x	x

Screens: PubChem, Johns Hopkins Ion Channel Center
